One assay relates to Euplotes aediculatus. In words: Inhibition of purified telomerase of Euplotes aediculatus at 50 uM. Summed up: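 Endogenous telomerase purified from E. aediculatus, tested in a direct activity assay with inhibitor at 50 µM.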
The test system of assay [1] is Tetrahymena thermophila. Put plainly: Inhibition of telomerase after assembly using recombinant Tetraymena thermophilia TR and TERT at 50 uM.
Assay [2] concerns Tetrahymena thermophila. Put plainly: Inhibition of telomerase before assembly using recombinant Tetraymena thermophilia TR and TERT at 50 uM.
Assay [3] has as its target Telomerase reverse transcriptase (Homo sapiens) (UniProt O14746). In words: Inhibition of human telomerase after assembly using recombinant hTR and hTERT at 50 uM. In short, it runs like this: (§1)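 Telomerase reconstituted from in vitro transcribed hTR and hTERT translated in vitro in rabbit reticulocyte lysate. Line 2: ligand added to hTR plus hTERT before a 90 min assembly incubation in lysate. Line 1: ligand added to telomerase already assembled in lysate.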

Assay [4] has the same target. In words: Inhibition of human telomerase before assembly using recombinant hTR and hTERT at 50 uM. Summed up:
as §1

Telomerase reverse transcriptase (Homo sapiens), sequence (O14746 whole entry): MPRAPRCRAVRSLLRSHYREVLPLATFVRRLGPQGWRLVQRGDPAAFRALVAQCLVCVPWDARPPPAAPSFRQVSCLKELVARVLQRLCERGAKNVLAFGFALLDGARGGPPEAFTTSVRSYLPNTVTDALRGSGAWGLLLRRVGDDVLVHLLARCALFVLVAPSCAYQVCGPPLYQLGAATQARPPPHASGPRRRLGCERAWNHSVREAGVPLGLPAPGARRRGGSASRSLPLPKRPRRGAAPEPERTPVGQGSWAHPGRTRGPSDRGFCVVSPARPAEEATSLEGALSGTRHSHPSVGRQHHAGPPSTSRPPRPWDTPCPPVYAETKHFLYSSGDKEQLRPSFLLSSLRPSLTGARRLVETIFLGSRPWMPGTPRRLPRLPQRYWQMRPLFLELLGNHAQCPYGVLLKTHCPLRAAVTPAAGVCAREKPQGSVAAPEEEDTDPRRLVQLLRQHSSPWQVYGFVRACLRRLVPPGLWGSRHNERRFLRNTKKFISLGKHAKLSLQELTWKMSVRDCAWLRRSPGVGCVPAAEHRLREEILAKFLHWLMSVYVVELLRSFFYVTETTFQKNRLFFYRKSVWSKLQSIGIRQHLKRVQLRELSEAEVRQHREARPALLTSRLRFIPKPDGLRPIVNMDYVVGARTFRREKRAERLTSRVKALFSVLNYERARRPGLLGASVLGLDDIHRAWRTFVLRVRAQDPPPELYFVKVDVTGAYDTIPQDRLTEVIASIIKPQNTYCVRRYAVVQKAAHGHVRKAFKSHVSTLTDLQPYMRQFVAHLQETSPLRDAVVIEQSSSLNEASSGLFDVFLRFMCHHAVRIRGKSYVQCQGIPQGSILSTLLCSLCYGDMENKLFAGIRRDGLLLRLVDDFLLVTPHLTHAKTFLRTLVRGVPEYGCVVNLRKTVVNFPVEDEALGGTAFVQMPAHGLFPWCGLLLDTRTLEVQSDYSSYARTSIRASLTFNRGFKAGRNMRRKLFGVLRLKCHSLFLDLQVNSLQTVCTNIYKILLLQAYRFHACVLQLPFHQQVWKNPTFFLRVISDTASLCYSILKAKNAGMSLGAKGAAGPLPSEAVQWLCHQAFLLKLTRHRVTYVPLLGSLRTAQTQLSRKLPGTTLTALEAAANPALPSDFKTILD

The term inhibition denotes the drop in the measured response relative to a control, in per cent. For the molecule GENTAMICIN, the inhibition in the assay on Euplotes aediculatus was 0%; in the assay on Tetrahymena thermophila [1], 0%; in the assay with Tetrahymena thermophila [2], 0%; in assay [3] it was 19%; in assay [4] it was 64%.
With `NC[C@@H]1O[C@H](O[C@H]2[C@@H](O)[C@H](O[C@@H]3[C@@H](O)[C@H](N)C[C@H](N)[C@H]3O[C@H]3O[C@H](CO)[C@@H](O)C[C@H]3N)O[C@@H]2CO)[C@H](N)[C@@H](O)[C@@H]1O[C@H]1O[C@H](CO)[C@@H](O)[C@H](O)[C@@H]1O`, the inhibition in the assay with Euplotes aediculatus was 10%; in the assay on Tetrahymena thermophila [1] it was 0%; with Tetrahymena thermophila [2] it was 0%; in assay [3], 12%; in assay [4], 50%.
Consider `Cn1cc(NC(=O)c2cc(NC(=O)c3cc(NC=O)cn3C)cn2C)cc1C(=O)NCCC(=N)N`, for which the inhibition in the assay on Euplotes aediculatus was determined as 75%; in the assay with Tetrahymena thermophila [1] it was 0%; in the assay with Tetrahymena thermophila [2], 0%; in assay [4], 10%.
Consider `CN(C)[C@@H]1C(O)=C(C(N)=O)C(=O)[C@@]2(O)C(O)=C3C(=O)c4c(O)cccc4[C@@](C)(O)[C@H]3C[C@@H]12`, for which the inhibition in the assay with Euplotes aediculatus came out at 0%; in the assay on Tetrahymena thermophila [1], 0%; in the assay on Tetrahymena thermophila [2] it was 0%; in assay [4], 10%.
In the case of `NCC[C@H](O)C(=O)N[C@@H]1C[C@H](N)[C@@H](O[C@H]2O[C@H](CN)[C@@H](O)[C@H](O)[C@H]2O)[C@H](O)[C@H]1O[C@H]1O[C@H](CO)[C@@H](O)[C@H](N)[C@H]1O`, the inhibition came to 0% with Euplotes aediculatus, 0% in the assay with Tetrahymena thermophila [1], 0% in the assay with Tetrahymena thermophila [2] and 25% in assay [4].
For the molecule `NC[C@@H]1O[C@H](O[C@H]2[C@@H](O)[C@H](O[C@@H]3[C@@H](O)[C@H](N)C[C@H](N)[C@H]3O[C@H]3O[C@H](CO)[C@@H](O)[C@H](O)[C@H]3N)O[C@@H]2CO)[C@H](N)[C@@H](O)[C@@H]1O`, the inhibition with Euplotes aediculatus came out at 0%; in the assay with Tetrahymena thermophila [1], 0%; with Tetrahymena thermophila [2], 0%; in assay [3], 29%; in assay [4], 60%.
`CN[C@@H]1[C@H](O)[C@H](NC)[C@H]2O[C@@]3(O)C(=O)C[C@@H](C)O[C@H]3O[C@@H]2[C@H]1O`: the inhibition (with Euplotes aediculatus; with Tetrahymena thermophila [1]; in the assay with Tetrahymena thermophila [2]; in assay [4]) was 0% in each case.
As to `CN[C@@H]1[C@@H](O[C@H]2O[C@H](CO)[C@@H](N)[C@H](O)[C@H]2O)OC2C[C@@H](N)[C@@H](O[C@H]3[C@H](O)[C@@H](O)[C@H](N)C[C@@H]3N)OC2[C@@H]1O` (some centres undefined), the inhibition in the assay on Euplotes aediculatus was 0%; in the assay on Tetrahymena thermophila [1], 0%; with Tetrahymena thermophila [2], 0%; in assay [4] it was 30%.
`CCN(CC)CCCC(C)Nc1c2ccc(Cl)cc2nc2ccc(OC)cc12` (centres undefined): the inhibition with Euplotes aediculatus was 75%; in the assay on Tetrahymena thermophila [1] it was 80%; in the assay on Tetrahymena thermophila [2], 93%; in assay [3] it was 50%; in assay [4], 82%.
The matching figures for `N=C(N)c1ccc(-c2cc3ccc(C(=N)N)cc3[nH]2)cc1`: 0%, 70%, 70%, 72% and 90%.
The matching figures for `Nc1ccc2cc3ccc(N)cc3nc2c1`: 52%, 90%, 90%, 90% and 95%.
The matching figures for `CN1CCN(c2ccc3[nH]c(-c4ccc5[nH]c(-c6ccc(O)cc6)nc5c4)nc3c2)CC1`: 86%, 15%, 50%, 34% and 81%.
As for `CN[C@@H]1C[C@H](N)[C@@H](O)[C@H](O[C@H]2O[C@H](CO)[C@H](O)[C@@H]3O[C@@]4(O[C@@H]23)O[C@H]([C@H](N)CO)[C@H](O)[C@H](O)[C@H]4O)[C@H]1O`, the inhibition (in the assay on Euplotes aediculatus; in the assay with Tetrahymena thermophila [1]; with Tetrahymena thermophila [2]; in assay [4]) was 0% each time.

The record behind these values is ChEMBL document CHEMBL1147465, “Nucleic acid-binding ligands identify new mechanisms to inhibit telomerase” (Bioorg Med Chem Lett, 2004).
